# Source: paper PMC6118327 (Biochimica et biophysica acta. Biomembranes, 2017)
# T1: mUCP1R277L (Mus musculus, UniProt P12242, R277L)
# T1 sequence (P12242 1-307 R277L): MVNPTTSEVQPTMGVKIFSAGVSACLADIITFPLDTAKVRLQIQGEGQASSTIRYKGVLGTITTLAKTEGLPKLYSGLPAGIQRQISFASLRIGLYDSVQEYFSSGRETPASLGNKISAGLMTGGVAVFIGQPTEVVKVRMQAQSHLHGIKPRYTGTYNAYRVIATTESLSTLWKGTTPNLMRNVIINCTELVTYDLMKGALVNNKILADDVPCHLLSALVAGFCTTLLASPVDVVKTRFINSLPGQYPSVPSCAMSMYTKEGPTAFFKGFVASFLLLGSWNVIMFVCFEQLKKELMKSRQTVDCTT
# T2: mUCP1 R84Q (Mus musculus, UniProt P12242, R84Q)
# T2 sequence (P12242 1-307 R84Q): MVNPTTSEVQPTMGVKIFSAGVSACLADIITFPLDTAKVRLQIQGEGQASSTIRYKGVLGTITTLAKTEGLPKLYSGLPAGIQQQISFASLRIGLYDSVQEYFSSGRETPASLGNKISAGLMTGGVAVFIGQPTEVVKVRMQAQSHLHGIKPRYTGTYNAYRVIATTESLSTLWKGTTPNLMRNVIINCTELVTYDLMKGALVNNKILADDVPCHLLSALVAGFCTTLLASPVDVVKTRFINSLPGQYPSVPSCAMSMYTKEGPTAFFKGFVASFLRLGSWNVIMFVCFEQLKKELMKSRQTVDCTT
# T3: mUCP1 (Mus musculus, UniProt P12242)
# T3 sequence (P12242 1-307): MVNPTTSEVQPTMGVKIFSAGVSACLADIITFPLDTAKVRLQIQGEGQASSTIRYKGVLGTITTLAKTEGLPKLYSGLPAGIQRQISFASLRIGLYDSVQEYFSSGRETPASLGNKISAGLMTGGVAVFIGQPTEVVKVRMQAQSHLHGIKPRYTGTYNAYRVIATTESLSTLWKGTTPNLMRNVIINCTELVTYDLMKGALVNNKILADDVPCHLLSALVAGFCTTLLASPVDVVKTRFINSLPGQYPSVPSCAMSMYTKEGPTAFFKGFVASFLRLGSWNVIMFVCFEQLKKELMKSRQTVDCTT
# T4: mUCP1R183T (Mus musculus, UniProt P12242, R183T)
# T4 sequence (P12242 1-307 R183T): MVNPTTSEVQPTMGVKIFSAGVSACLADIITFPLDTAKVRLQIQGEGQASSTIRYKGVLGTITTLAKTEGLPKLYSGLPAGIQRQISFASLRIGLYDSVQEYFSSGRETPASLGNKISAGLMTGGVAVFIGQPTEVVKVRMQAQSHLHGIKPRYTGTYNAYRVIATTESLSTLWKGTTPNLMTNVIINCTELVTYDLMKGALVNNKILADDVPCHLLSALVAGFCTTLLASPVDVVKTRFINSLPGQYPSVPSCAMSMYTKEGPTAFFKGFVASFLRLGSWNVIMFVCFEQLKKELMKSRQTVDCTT
# T5: mUCP3 (Mus musculus, UniProt P56501)
# T5 sequence (P56501 1-308): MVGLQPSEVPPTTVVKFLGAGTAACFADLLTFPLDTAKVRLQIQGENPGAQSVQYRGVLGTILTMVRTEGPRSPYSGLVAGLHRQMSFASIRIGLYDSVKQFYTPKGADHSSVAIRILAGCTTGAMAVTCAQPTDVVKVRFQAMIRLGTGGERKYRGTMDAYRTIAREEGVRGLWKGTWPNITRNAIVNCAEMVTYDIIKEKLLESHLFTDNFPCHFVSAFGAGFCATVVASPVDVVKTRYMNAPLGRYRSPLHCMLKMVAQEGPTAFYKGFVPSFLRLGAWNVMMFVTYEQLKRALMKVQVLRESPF
# T6: mUCP3R84Q (Mus musculus, UniProt P56501, R84Q)
# T6 sequence (P56501 1-308 R84Q): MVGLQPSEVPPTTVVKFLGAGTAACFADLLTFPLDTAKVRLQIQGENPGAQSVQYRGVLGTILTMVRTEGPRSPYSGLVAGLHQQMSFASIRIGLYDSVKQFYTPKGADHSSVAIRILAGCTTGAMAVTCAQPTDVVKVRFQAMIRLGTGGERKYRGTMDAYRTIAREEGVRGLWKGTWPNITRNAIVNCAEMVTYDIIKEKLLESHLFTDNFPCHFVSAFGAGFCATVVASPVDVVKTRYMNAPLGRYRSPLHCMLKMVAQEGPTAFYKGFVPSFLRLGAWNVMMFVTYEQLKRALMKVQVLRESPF
# Key:
# mUCP1R277L = target: T1, mUCP1R277L; assay: Relative conductance of UCP1 mutant in planar bilayer membranes; type: biochemical; conditions: PN 5 mM; 15 mol% AA
# Procedure, shortened: (§1)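 Arginine point mutants made by site-directed mutagenesis, expressed in E. coli Rosetta and reconstituted like wild type. Planar DOPC/DOPE/CL (45:45:10) bilayers carried 15 mol% AA; buffer pH 7.35, 32°C. Relative conductance compared with wild type after nucleotide addition: UCP1 mutants 5 mM ATP, ADP or AMP; UCP3 mutant 2 mM ATP, 4 mM ADP or 8 mM AMP. Mean ± SD, ≥3 experiments.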
# mUCP1 R84Q = target: T2, mUCP1 R84Q; assay: as above; type: biochemical; conditions: PN 5 mM; 15 mol% AA
# Procedure, shortened: as §1
# mUCP1 [1] = target: T3, mUCP1; assay: AFM recognition imaging and force spectroscopy, PN-UCP bond lifetime; type: binding; conditions: for change of UCP1-PN lifetime with AA concentration: 15 mol% vs 10 mol% AA; for lifetime of mUCP1-PN interaction: PN bound to AFM tip, supported EPL membranes, pH 7.35, 21°C
# Procedure, shortened: (§2)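 Mouse protein from E. coli inclusion bodies, solubilised in 2% SLS and reconstituted into EPL liposomes. Proteoliposomes incubated 10 min on fresh mica to form supported bilayers. For AA competition, mixed with AA liposomes to 1 mg/ml final lipid. AFM tips carried EDA-ATP, -ADP or -AMP via PEG-acetal linker. Recognition imaging plus force spectroscopy run in 50 mM Na₂SO₄/10 mM MES/10 mM Tris/0.6 mM EGTA, pH 7.35, 21°C. Lifetimes from maximum-likelihood Bell-Evans fits; mean ± SD, ≥3 experiments.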
# mUCP1R183T = target: T4, mUCP1R183T; assay: Relative conductance of UCP1 mutant in planar bilayer membranes; type: biochemical; conditions: PN 5 mM; 15 mol% AA
# Procedure, shortened: as §1
# mUCP3 [2] = target: T5, mUCP3; assay: AFM recognition imaging and force spectroscopy, PN-UCP bond lifetime; type: binding; conditions: for change of UCP3-PN lifetime with AA concentration: 15 mol% vs 10 mol% AA; for lifetime of mUCP3-PN interaction: PN bound to AFM tip, supported EPL membranes, pH 7.35, 21°C
# Procedure, shortened: as §2
# mUCP3R84Q = target: T6, mUCP3R84Q; assay: Relative conductance of UCP3 mutant in planar bilayer membranes; type: biochemical; conditions: 2 mM ATP, 4 mM ADP or 8 mM AMP; 15 mol% AA
# Procedure, shortened: as §1
# mUCP3 [3] = target: T5, mUCP3; type: biochemical; conditions: for dependence of mUCP3 inhibition on AA concentration: 10 vs 15 mol% AA, 1 mM ATP, 2 mM ADP, 5 mM AMP
# Procedure, shortened: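 Recombinant mouse protein reconstituted into DOPC/DOPE/CL (45:45:10) liposomes. Bilayers formed at 1.5 mg/ml lipid, 6 μg protein/mg lipid, AA 10 or 15 mol%. Run in 50 mM Na₂SO₄/10 mM MES/10 mM Tris/0.6 mM EGTA, pH 7.35, 32°C. I/V recorded −50 to +50 mV, including with 2 mM ATP. G from linear fit at 0 mV gives relative conductance. IC50 and maximum inhibition come from a four-parameter logistic fit. AA-dependence tested at 1 mM ATP, 2 mM ADP, 5 mM AMP. Mean ± SD, ≥3 experiments.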
# mUCP1 [4] = target: T3, mUCP1; type: biochemical; conditions: for maximum inhibition of mUCP1 / extent of inhibition at high PN concentration: 15 mol% AA; for extent of inhibition at high PN concentration: DOPC/DOPE/CL membranes, pH 7.35, 32°C
# Procedure, shortened: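 Inclusion-body mouse protein reconstituted into DOPC/DOPE/CL (45:45:10) proteoliposomes. Planar bilayers made at 1.5 mg/ml lipid, AA 10 or 15 mol% in the lipid solution, sulfate/MES/Tris/EGTA buffer pH 7.35, 32°C. I/V swept −50 to +50 mV; G at zero voltage from linear fit, normalised to AA-only and UCP+AA membranes. Titrations of nucleotides or phosphate fitted by four-parameter logistic for IC50 and maximum inhibition. AA comparison used 1 mM ATP, 2 mM ADP, 2 mM AMP. Mean ± SD, ≥3 experiments.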
# mUCP3 [5] = target: T5, mUCP3; type: biochemical; conditions: membrane reconstituted with AA and mUCP3, pH gradient; seven independent experiments
# [6] = DOPC/DOPE/CL membranes, 15 mol% AA, pH 7.35, 32°C
# [7] = lower FFA concentrations vs 15 mol% AA
inhibition of mutant compared to mUCP1 wt (mUCP1R277L),inhibition of mutant compared to mUCP1 wt (mUCP1 R84Q),change of UCP1-PN lifetime with AA concentration (mUCP1 [1]),lifetime of mUCP1-PN interaction (mUCP1 [1]) [s],inhibition of mutant compared to mUCP1 wt (mUCP1R183T),change of UCP3-PN lifetime with AA concentration (mUCP3 [2]),lifetime of mUCP3-PN interaction (mUCP3 [2]) [s],inhibition of mutant compared to wild type mUCP3 (mUCP3R84Q),"current I and total membrane conductance G after addition of inhibitor (mUCP3 [3]; 2 mM ATP, 15 mol% AA)",dependence of mUCP3 inhibition on AA concentration (mUCP3 [3]),PN concentration at which maximum inhibition is achieved (mUCP3 [3]; [6]),membrane total conductance after addition of α-cyclodextrin (mUCP3 [3]; extraction of FA from the membrane),maximum inhibition of mUCP1 (mUCP1 [4]),extent of inhibition at high PN concentration (mUCP1 [4]),change in maximum inhibition of mUCP1 at lower FFA concentration (mUCP1 [4]; [7]),effect of FFA concentration on IC50 of mUCP1 inhibition (mUCP1 [4]; [7]),extent of inhibition at high inhibitor concentration (mUCP3 [3]; [6]),proton transport rate κ (mUCP3 [5]) [s⁻¹],Molecule
similarly reduced,similarly reduced,significantly increased,1.12,similarly reduced,significantly increased,1.33,decreased the strength,decreased,higher at lower AA concentration,approx. 4 mM,,,,,,,,Nc1ncnc2c1ncn2[C@@H]1O[C@H](COP(=O)(O)OP(=O)(O)OP(=O)(O)O)[C@@H](O)[C@H]1O [ATP]
,,,,,,,,,,,decrease of membrane total conductance,,,,,,,"OC[C@H]1O[C@@H]2O[C@H]3[C@H](O)[C@@H](O)[C@@H](O[C@H]4[C@H](O)[C@@H](O)[C@@H](O[C@H]5[C@H](O)[C@@H](O)[C@@H](O[C@H]6[C@H](O)[C@@H](O)[C@@H](O[C@H]7[C@H](O)[C@@H](O)[C@@H](O[C@H]1[C@H](O)[C@H]2O)O[C@@H]7CO)O[C@@H]6CO)O[C@@H]5CO)O[C@@H]4CO)O[C@@H]3CO [α-cyclodextrin, alpha-cyclodextrin]"
,did not affect,significantly increased,0.75,impaired inhibition,not significant,0.56,decreased the strength,,less,,,lower than 100%,partially inhibit,No change,affected,,,Nc1ncnc2c1ncn2[C@@H]1O[C@H](COP(=O)(O)OP(=O)(O)O)[C@@H](O)[C@H]1O [ADP]
no longer able to inhibit,did not affect,unaffected,0.16,,unaffected,0.13,did not affect,,,,,lower than 100%,partially inhibit,,,fully inhibit,,Nc1ncnc2c1ncn2[C@@H]1O[C@H](COP(=O)(O)O)[C@@H](O)[C@H]1O [AMP]
,,,,,,,,,,,,,,,,,2.56 ± 0.79,"mUCP3: recombinant mouse uncoupling protein 3 reconstituted in planar lipid membranes (protein, UniProt P56501 1-308, looked up) Putative mitochondrial …: MVGLQPSEVPPTTVVKFLGAGTAACFADLLTFPLDTAKVRLQIQGENPGAQSVQYRGVLGTILTMVRTEGPRSPYSGLVAGLHRQMSFASIRIGLYDSVKQFYTPKGADHSSVAIRILAGCTTGAMAVTCAQPTDVVKVRFQAMIRLGTGGERKYRGTMDAYRTIAREEGVRGLWKGTWPNITRNAIVNCAEMVTYDIIKEKLLESHLFTDNFPCHFVSAFGAGFCATVVASPVDVVKTRYMNAPLGRYRSPLHCMLKMVAQEGPTAFYKGFVPSFLRLGAWNVMMFVTYEQLKRALMKVQVLRESPF"
